# Screens from PubChem.
# The list is not random: actives were taken first. Their share in the collection is about 2.8%.
# eIF4E 4G PPI – inhibitors of eIF4E and eIF4G interaction in translation initiation. AID 782. TR-FRET eIF4E-eIF4GI(517-606) binding, 2 h. 220,000 tested, 0.37% active. P63073+Q04637. inhibition, % at 21.7 µM;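 also: 0% = full FRET control wells and 100% = background wells lacking eIF4GI fragment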
# 14-3-3 Bad PPI – disrupts binding of bovine 14-3-3 zeta to phospho-Bad peptide. P63103. TR-FRET 14-3-3zeta/Dy647-pBad peptide displacement, 1 h. inhibition, % at 21.7 µM. 220,000 tested, 0.71% active. AID 781;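 active = inhibition above about 70%, limit read from the data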;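 also: 0% = full 14-3-3 plus peptide FRET controls and 100% = background without 14-3-3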
# Target sequence (P63103 whole entry, looked up): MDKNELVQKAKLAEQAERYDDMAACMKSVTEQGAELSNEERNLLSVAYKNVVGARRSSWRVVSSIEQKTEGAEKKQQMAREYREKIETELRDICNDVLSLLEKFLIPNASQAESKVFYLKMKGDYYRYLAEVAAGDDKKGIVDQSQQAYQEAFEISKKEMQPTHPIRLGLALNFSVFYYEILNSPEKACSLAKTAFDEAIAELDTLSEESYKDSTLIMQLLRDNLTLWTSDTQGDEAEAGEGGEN
# Wee1 degr inh – blocks degradation of human Wee1 kinase. 220,000 tested, 1.2% active. reporter increase, % at 5 µM. P30291. HeLa Luc-Wee1K328M stability, luciferase luminescence; 100% = proteasome inhibitor MG132 effect;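 active = activation above the mean of all tested compounds plus 3 SD, set per screening run, cut at about 8.8% in these data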;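 also: cells exposed to compound for 20 h before luminescence read; 0% = DMSO alone and 100% = MG132 at 30 µM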
# NCF1 inh – inhibitors of human p47phox binding; P14598; p47phox/p22phox peptide binding, fluorescence polarization, 2 h; inhibition, % at 24.7 µM; 220,000 tested, 0.53% active; AID 1274;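 also: 0% = p47phox with labelled peptide and 100% = labelled peptide alone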
# RBBP9 inh – blocks human serine hydrolase RBBP9; 220,000 tested, 0.2% active; O75884; inhibition, % at 7.94 µM; recombinant RBBP9, FP-Rh probe fluorescence polarization;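 active = inhibition above the campaign mean of all tested compounds plus 3 SD, cut at about 14% in these data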;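 also: plate controls were DMSO wells with RBBP9 for no effect and wells lacking RBBP9 protein for full effect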
# Target sequence (O75884 whole entry, looked up): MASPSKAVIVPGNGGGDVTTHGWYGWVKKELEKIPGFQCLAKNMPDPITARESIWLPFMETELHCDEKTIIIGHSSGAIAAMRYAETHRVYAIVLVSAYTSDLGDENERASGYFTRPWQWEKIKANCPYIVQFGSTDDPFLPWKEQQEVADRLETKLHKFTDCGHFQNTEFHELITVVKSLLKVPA
#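 Test system: recombinant human RBBP9; Timing: 30 min then 45 min, 25 °C; Detection: fluorescence polarization; Control set: RBBP9 with DMSO as uninhibited control, no-protein wells as full inhibition; Compound dosing: one concentration, 7.94 µM nominal, 0.794% DMSO; Probe or stimulus: FP-Rh activity-based probe, 375 nM before mixing.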
# * marks the source's active call; other numbers are inactive results; / = not tested or not shown; + = active, no number; [ ] = remark or other dose.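 The calls were made as follows, unless noted: active = inhibition above about 30% (limit read from the data); inactive = the rest.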
SMILES,eIF4E 4G PPI,14-3-3 Bad PPI,Wee1 degr inh,NCF1 inh,RBBP9 inh
Cc1ccc(C(=O)NNC(=O)c2ccc3ncccc3c2)cc1,5,4,-4,33*,2
COc1ccc(OC)c(N(CC(=O)Nc2cccnc2)S(C)(=O)=O)c1,4,8,9.6*,-4,-6
COc1cccc(CNC(=O)c2cc(COc3c(F)cccc3F)on2)c1,3,-2,9.8*,-17,-16
COC(=O)c1ccc2c(=O)n(CC3CCCO3)c(SCC(=O)Nc3ccc(OC)cc3OC)nc2c1 (stereo unspecified),5,12,0,31*,1
Cc1ccc(OCC(=O)NC2=NCCS2)cc1,-2,-4,-1,47*,-6
CCOc1ccc(NC(=S)c2ccncc2)cc1,11,-18,1,-17,-9
Cc1[nH]nc(SCC(=O)NC2CCCC2)c1[N+](=O)[O-],-3,-6,5,-1,-5
COc1cccc2sc(Nc3nc(-c4cc5ccccc5oc4=O)cs3)nc12,18,94*[fluorescence artefact?],0,-31,-6
Cc1cc(C(=O)N/N=C/c2ccncc2)c(C)o1,2,-6,-3,-6,-2
CC1(C)CC(=O)C=C(NCc2ccco2)C1,/,/,0,/,-14
O=C(NCCc1ccccc1)c1ccncc1,1,65,11*,-8,0
Cc1ccc(NS(=O)(=O)c2cc(C(=O)N3CCN(C)CC3)ccc2C)cc1C,-2,1,8.9*,-7,-5
CN(c1ccccc1)S(=O)(=O)c1cccc(NC(=O)C2CC(=O)N(Cc3ccccc3)C2)c1 (stereo unspecified),-4,6,1,+,5
CCn1c(=O)cc(OCC(=O)NCCCN2CC(C)CC(C)C2)c2ccccc21 (stereo unspecified),-12,-17,-2,68*,0
Cn1nccc1C(=O)Nc1ccc(Cl)cc1,0,1,-1,-8,1
CSc1ccccc1C(=O)NC1CCCC1,4,8,8.9*,0,-2
CC(C)S(=O)(=O)c1cnc(N2CCOCC2)nc1N,-6,-3,5,4,-10
O=S(=O)(c1ccc(Cl)s1)N1CCCc2cccc(O)c21,4,10,9.2*,-2,-5
COc1ccc(C(=O)Nc2ccc(NC(=O)c3cccs3)cc2)cc1Cl,-1,24,-4,-12,-3
Cc1ccc(NC(=O)c2cc3c(=O)oc4ccc(C)cc4c3s2)nc1,-3,78*,2,22,0
COc1ccc(OC)c(S(=O)(=O)NCc2ccccc2)c1,0,-9,-3,-13,1
Cc1nc(-c2cccnc2)sc1C(=O)Nc1ccc(Cl)cc1,4,5,-1,-7,-8
CSc1nc(Cl)cc(N2CCOCC2)n1,0,10,2,-1,4
Cc1nc(-c2ccccc2)[nH]c(=O)c1Oc1ccc(Cl)cc1Cl,-3,-15,-4,-3,1
CC1=NN(c2cccc(C(=O)O)c2)C(=O)/C1=C\C=C/c1ccccc1,-4,-2,-3,-16,-3
SMILES,eIF4E 4G PPI,14-3-3 Bad PPI,Wee1 degr inh,NCF1 inh,RBBP9 inh
O=S(=O)(c1ccc(Oc2ccc(S(=O)(=O)N(CCO)CCO)cc2)cc1)N(CCO)CCO,-1,-3,4,5,-6
O=C(COc1ccc(CO)cc1)Nc1ccc(F)cc1,-1,6,3,-13,-6
Oc1oc(-c2ccccc2)nc1C=Nc1ccccc1,-1,12,0,44*,-9
CNC(=S)N1CCn2cccc2C1c1cc(OC)c(OC)c(OC)c1 (stereo unspecified),-3,-5,-1,8,4
COc1ccc(N/C(=C(/C(Cl)=C(Cl)Cl)[N+](=O)[O-])n2nnc3ccccc32)cc1,0,79*,0,-3,3
CC(C)(C)C(=O)O/N=C(\N)Cc1ccc(-c2csnn2)cc1,2,4,0,-15,3
O=S1(=O)[C@H]2C[C@@H]3CC[C@]2(CN1Cc1cccc(F)c1)O3,-2,-2,/,-2,/
O=C(COC(=O)c1ccc2ccccc2n1)NCc1ccccc1,-4,1,-2,-10,7
COc1ccc(-n2cccc2/C=C2/NC(=O)N(c3cccc(Cl)c3)C2=O)cc1,5,18,8.9*,-22,-6
Cn1cnnc1Sc1ccc(C(=O)OCC(=O)Nc2cc(Cl)cc(Cl)c2)cc1[N+](=O)[O-],29,86*[fluorescence artefact?],-2,-14,-10
O=C(NNC(=O)C1CC2CCC1C2)c1sc2ccccc2c1Cl (stereo unspecified),0,-3,1,-9,2
COc1ccc2c(CC(=O)OCC(=O)Nc3sc4c(c3C#N)CCC(C)C4)coc2c1 (stereo unspecified),0,2,-1,-30,-9
Cc1ccccc1C(=O)N=c1sccn1C,-18,-5,-1,110*,-6
CCn1c(C)nc2cc(C(=O)NNC(=S)NC(=O)c3ccc(OC)cc3)ccc21,0,-15,2,-19,5
C[C@H]1CC[C@@]2(O[C@H](CCO)C[C@@H](O)[C@@H]2O)O1,3,-1,9.4*,1,-11
CC1(C)N([O-])C(c2ccccc2)=C[N+](=O)C1(C)C,9,1,9.3*,1,-3
CCOc1cc(/C=N/NC(=O)c2ccc(-c3csc(Nc4ccc(C)cc4)n3)cc2)ccc1OCC(=O)O,31*,75*,4,-29,-5
O=C(CN1C(=O)/C(=C2\SC(=S)N(C3CCS(=O)(=O)C3)C2=O)c2ccccc21)Nc1ccccc1 (stereo unspecified),11,81*[fluorescence artefact?],1,69*,-3
COc1ccc2c(c1)C(=NN)c1cc(OC)ccc1-2,2,5,3,-13,-6
Cc1ccc2nc(Nc3ccc4[nH]c(=O)[nH]c4c3)c(-n3nc(C)cc3C)nc2c1,-6,-2,0,-18,5
O=C(CN1CCC(n2nnc3cc(C(F)(F)F)ccc32)CC1)Nc1ccc2c(c1)CCC2,-3,-1,-2,-32,-6
Nc1cc(S(=O)(=O)Nc2ccc(Br)cc2)ccc1Cl,4,8,9.4*,-10,-3
Cc1cc(C)c(C)c(S(=O)(=O)N2CCN(CC(=O)Nc3sccc3C#N)CC2)c1C,-8,-34,0,-84,-7
Cc1nnc(SCC(=O)Nc2cc(-c3cc(C)c(C)cc3C)nn2-c2ccccc2)s1,-3,19,-1,-20,-15
c1ccc2c(c1)oc1c(Nc3ccc(CN4CCOCC4)cc3)ncnc12,-6,79*,3,-13,-6
O=C(Nc1ccc(Oc2ccccc2)cc1)C1CCN(c2ncccn2)CC1,-3,79*,-1,-14,-8
Cc1ccccc1NN=Nc1nc2c([nH]1)c(=O)n(C)c(=O)n2C,9,-22,12*,1,-10
